A selection: hits, their analogues and other compounds. The true share with any hit is near 2.4%.
SUMO1-SIM PPI: modulators of human SUMO1-mediated protein-protein interactions. P63165. SUMO1 binding to a labelled peptide, TR-FRET, 1 h. inhibition, % at 20 µM. 360,000 compounds, 0.33% hits. AID 602429; in the data active = inhibition above about 37%
Target sequence (P63165 whole entry, looked up): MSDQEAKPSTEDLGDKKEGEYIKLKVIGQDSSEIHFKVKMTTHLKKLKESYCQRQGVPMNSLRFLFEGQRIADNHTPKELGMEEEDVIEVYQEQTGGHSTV
LMPTP block: LMPTP (human) inhibition | recombinant LMPTP-A, OMFP fluorogenic substrate, fluorescence intensity | 360,000 compounds, 0.22% hits | P24666 | AID 651560 | inhibition, % at 20 µM;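 active = compounds that cut the enzyme signal by at least half of the control window in the single-dose screen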;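 also: plate controls were DMSO wells with enzyme plus substrate for no effect and substrate without enzyme for full effect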
Target sequence (P24666 whole entry, looked up): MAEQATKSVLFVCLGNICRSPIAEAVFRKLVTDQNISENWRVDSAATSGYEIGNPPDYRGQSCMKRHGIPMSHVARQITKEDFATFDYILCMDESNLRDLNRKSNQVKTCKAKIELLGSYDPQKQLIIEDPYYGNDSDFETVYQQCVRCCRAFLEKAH
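test system = LMPTP-A | amount = 0.625 nM LMPTP-A final | reagent = fluorogenic phosphatase substrate OMFP at 400 µM final | incubation = 50 min at room temperature | benchmarks = no-enzyme low control, uninhibited high control | medium = Bis-Tris pH 6.0, DTT, detergent | signal = fluorescence intensity of OMFP turnover product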
NadD inh: inhibitors of Staphylococcus aureus NadD. 360,000 compounds, 0.78% hits. purified NadD enzyme, colorimetric absorbance read-out. inhibition, % at 20 µM. AID 602399; in the data active = inhibition above about 26%
Scp1 inh: inhibitors of human Scp-1 phosphatase. inhibition, % at 20 µM. 340,000 compounds, 0.88% hits. AID 493091. Recombinant Scp1, phosphopeptide, malachite green phosphate absorbance. Q9GZU7;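 active = inhibition above about 50% at 20 µM, limit read from the data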;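 also: plate controls were DMSO wells with enzyme for no effect and wells lacking enzyme for full effect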
Target sequence (Q9GZU7 76-261 limits assumed): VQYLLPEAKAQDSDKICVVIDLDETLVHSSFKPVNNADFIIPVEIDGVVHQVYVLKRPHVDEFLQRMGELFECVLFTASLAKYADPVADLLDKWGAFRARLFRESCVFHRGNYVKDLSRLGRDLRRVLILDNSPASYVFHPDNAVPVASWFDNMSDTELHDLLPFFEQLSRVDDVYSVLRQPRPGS
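Assay system: SCP-1 catalytic fragment, aa 76-261 | Buffer or medium: Tris acetate buffer pH 5.5 with MgCl2 and Tween-20 | Compound: One concentration, 20 µM, with 1.0% DMSO | Also added: Phospho 17-mer peptide substrate | Signal: Absorbance at 630 nm | Incubation: 45 min enzyme reaction at room temperature | Measure: % inhibition of SCP-1 phosphate liberation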
DNMT1 block: DNMT1 (human) enzyme inhibition; inhibition (reported as % activation of signal), % at 10 µM; P26358; DNMT1 molecular beacon, Hinp1I cleavage, fluorescence; 360,000 compounds, 0.83% hits; AID 588458; in the data active = inhibition above about 50%
STEP inh: blocks human striatal-enriched tyrosine phosphatase; 360,000 compounds, 0.25% hits; recombinant STEP, OMFP fluorogenic substrate, fluorescence; inhibition, % at 20 µM; AID 588621;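 active = inhibition at 20 µM, scaled per plate between control wells, above about 37%, limit read from the data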;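 also: 0% = DMSO with enzyme and substrate and 100% = substrate only without enzyme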
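Test system: STEP tyrosine phosphatase / Reagent: OMFP at 25 µM / Doses: 20 µM, 1% DMSO / Read-out: percent inhibition scaled to no-enzyme and uninhibited-enzyme controls, plate-pattern corrected / Detection: FITC-channel fluorescence of OMFP product / Medium: Bis-Tris buffer pH 6.0, 2.5 mM DTT, 0.005% Tween 20 / Schedule: 20 min at room temperature, dark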
Starred values were filed as active, the others as inactive; / = no result given; + = active, no number.

SMILES | SUMO1-SIM PPI | LMPTP block | NadD inh | Scp1 inh | DNMT1 block | STEP inh
CCCCn1c(N)c(S(=O)(=O)c2ccc(C)cc2)c2nc3ccccc3nc21 | 39.4* | 5.0 | 7.5 | 3.0 | -26.9 | -2.7
Cc1ccc(/C=C2\SC(=S)N(CCC(=O)NNC(=O)c3ccc(O)cc3)C2=O)cc1 | -9.7 | -2.9 | 44.5* | -3.4 | 2.2 | 2.6
CC(=O)c1c(C)[nH]c(C(=O)OCC(=O)Nc2ccc3[nH]c(=O)[nH]c3c2)c1C | 60.8* | 0.4 | -0.2 | -6.9 | -13.4 | 0.0
Cc1ccc(NC(=O)Cn2c(O)c(N=NC(=O)c3cc4ccccc4cc3O)c3ccccc32)cc1 | -2.5 | 18.4 | 46.0* | 22.1 | 9.8 | 2.5
Cc1cc(N2CCN(S(=O)(=O)c3ccc(Cl)c(Cl)c3)CC2)c2ccccc2n1 | 6.6 | 54.6* | 11.9 | 6.4 | -2.1 | 3.0
CCC(C)n1c(SCC(=O)NC2CCS(=O)(=O)C2)nc2ccccc2c1=O (stereo not given) | 1.9 | -0.3 | 1.7 | 1.6 | 0.5 | -0.5
CCN(CC(=O)Nc1ccccc1OC)C(=O)CCc1ccccc1 | 40.5* | -0.1 | -4.6 | -5.8 | 1.2 | 0.8
NC(=O)CC(NC(=O)Cc1cccc2ccccc12)c1ccc(N2CCC(Cc3ccccc3)CC2)c([N+](=O)[O-])c1 (stereo not given) | 0.1 | 1.0 | 19.2 | 2.4 | 17.2 | 0.5
C=CCOC(=O)c1[nH]c2c(c1C)C(=O)CC(c1ccco1)C2 (stereo not given) | / | / | / | 60.0* | / | /
CCOC(=O)c1c2c(n(C)c1C)C(=O)C(=O)c1ccc(Br)cc1-2 | 22.0 | 2.9 | 3.4 | -4.3 | 88.5* | 1.8
CN1C(=O)/C(=C/c2ccc(C(=O)Nc3ccc(O)cc3C(=O)O)cc2)SC1=S | 32.6 | 18.8 | 40.3* | 46.9 | -5.1 | 97.5*
Cc1cccc(C)c1NC(=O)CN(c1ccccn1)S(=O)(=O)c1ccc(F)cc1 | 0.3 | -1.4 | 3.6 | -12.5 | -1.2 | -0.7
Oc1ccc(C[C@H]2CN([C@@H](Cc3ccccc3)CN3CCC[C@@H]3CN3C(=S)NC[C@@H]3Cc3ccccc3)C(=S)N2CC2CCCCC2)cc1 | 10.2 | 5.9 | 21.7 | / | -8.1 | 8.1
CC(C)C[C@H]1CNC(=S)N1C[C@H]1CCCN1C[C@H](Cc1ccccc1)N1C[C@H](CC(C)C)N(CCc2ccccc2)C1=S | -3.6 | 5.5 | 11.0 | / | 1.3 | 12.8
Nc1[nH]n2c(=O)cc(-c3ccccc3)nc2c1N=Nc1ccccc1 | -6.6 | 13.7 | 30.7* | -4.6 | -11.5 | 5.1
NC(=O)c1ccc(NCCc2cccs2)cc1 | 39.0* | -0.6 | -4.5 | / | -3.1 | -0.9
COc1ccc(/C=N/NC(=O)c2cc(=O)[nH]c3ccccc23)cc1OC | -14.2 | 1.5 | 1.2 | 3.2 | 4.4 | 1.0
CCOc1ccc(NC(=O)N(CCCN2CCOCC2)Cc2cccnc2)cc1 | 1.9 | -6.2 | 8.6 | -7.4 | -1.6 | -2.5
C=C(C)C(=O)Nc1cccc(C2=NOC3(C2)C[C@@H](C(N)=O)N(C(=O)c2ccc(Cl)cc2)C3)c1 (stereo not given in full) | / | / | / | 70.6* | / | /
CCN1CCN(C2=CC3=CC(=C(C#N)C#N)CCC3CC2)CC1 (stereo not given) | -94.9 | 16.9 | 1.6 | -0.7 | + | -204.8
Cc1ccc(C(=O)O)cc1N1C(=O)c2cccc3c([N+](=O)[O-])ccc(c23)C1=O | 14.6 | -0.1 | -0.3 | 10.5 | 59.9* | 0.6
COc1cc(C(=O)O[C@H]2CC(C)=CC[C@@]3(C)CC[C@@](O)(C(C)C)[C@H]23)ccc1O | 1.5 | 2.8 | -9.3 | -4.5 | 0.0 | -1.7
Cc1nn(S(=O)(=O)c2ccc(F)cc2)c(C)c1S(=O)(=O)N1CCCCC1 | -3.6 | -1.5 | -2.9 | -4.0 | -1.6 | -3.7
Cc1cccc2c1-c1sc(C(=O)Nc3ccccc3N3CCN(C)CC3)cc1CO2 | -24.3 | 4.8 | 3.4 | 7.7 | -6.9 | 11.3
O=C1C(NS(=O)(=O)c2cccs2)=C(N2CCN(c3cccc(Cl)c3)CC2)C(=O)c2ccccc21 | -15.7 | 2.5 | 30.3* | 0.8 | -26.2 | -0.4
SMILES | SUMO1-SIM PPI | LMPTP block | NadD inh | Scp1 inh | DNMT1 block | STEP inh
CCN(CC)CCNC(=O)C1(c2ccccc2)CCCCC1 | 47.2* | 13.8 | 1.6 | -6.7 | -0.7 | -2.5
Cc1nc2cc(N=NC3=C(O)CCCC3=O)ccc2s1 | -14.4 | 1.9 | 8.0 | -2.7 | -9.8 | 1.0
O=C(Nc1ccc2c(c1)OCO2)c1cc(-c2ccc(O)cc2)on1 | 38.8* | 0.6 | 5.9 | -10.1 | -11.1 | -3.0
CC1=C(C(=O)O)N2C(=O)C(NC(=O)c3ccccc3Cl)C2SC1 (stereo not given) | -0.5 | -0.3 | -2.7 | -1.6 | 0.5 | -0.2
C[C@H]1[C@H](C)CC[C@]2(C(=O)O)CC[C@]3(C)C(=CC[C@@H]4[C@@]5(C)CC[C@H](O)C(C)(C)[C@@H]5CC[C@]43C)[C@H]12 | -2.2 | -16.1 | 47.4* | 3.8 | 15.3 | -3.1
Nc1c(C=C2C=CC(=O)C=C2)c(=O)nc2sc(CC(=O)N3CCCCC3)nn12 | -4.7 | 0.2 | 2.4 | 8.6 | 4.6 | -0.4
COc1ccc(NC(=O)Nc2cc3oc4ccccc4c3cc2OC)cc1 | 58.6* | 1.2 | 2.0 | -7.6 | 2.8 | -4.9
CCOC(=O)Cc1csc(-n2sc3ccccc3c2=O)n1 | 10.1 | 0.6 | 16.1 | 73.9* | -26.5 | -0.7
CCN1/C(=C/c2ccc3cc(C)ccc3[n+]2CC)Sc2ccccc21 | -123.5 | 72.0* | 16.7 | 31.7 | 20.8 | 11.0
CCC1CCCCN1C(=O)CN1C(=O)c2ccccc2S1(=O)=O (stereo not given) | -2.9 | -0.1 | -4.1 | 1.2 | 2.1 | 0.7
COc1ccccc1CNS(=O)(=O)CCNCc1ccco1 | -1.3 | -1.6 | -4.8 | -1.9 | 0.8 | -1.7
Cc1nc2ccccc2c2oc(C(=O)N3CCN(c4ccc([N+](=O)[O-])cc4)CC3)cc12 | 50.4* | 4.8 | 9.6 | 3.4 | 1.4 | 0.0
NC(=O)c1ccc(SCC(=O)NC2CCCCC2)c([N+](=O)[O-])c1 | -21.3 | -0.6 | 1.9 | -1.7 | 5.8 | -3.8
CN1CCN(C2=CC3=CC(=C(C#N)C#N)CCC3CC2)CC1 (stereo not given) | -253.5 | 16.6 | -6.0 | -1.0 | + | -199.1
Cc1c(Cl)cccc1NC(=O)CCN1C(=O)C2CC=CCC2C1=O (stereo not given) | 0.9 | -0.3 | -4.4 | -14.9 | -0.4 | 9.3
Nc1ccc2nc(-c3cc(Cl)c(N)c(Cl)c3)[nH]c2c1 | 7.6 | 14.3 | 15.4 | -0.7 | 6.1 | -1.7

Bioassay records: PubChem, Sanford-Burnham Center for Chemical Genomics
